Calls of active or inactive are those of the source. The calls are words filed in the database; no cut-off is given here.
tested on: WB-F344; experiment: Hepatoprotective activity in rat WB-F344 cells assessed as inhibition of D-galactosamine-induced cytotoxicity at 100 uM after 1 hrs by MTT assay relative to control treated before D-galactosamine challenge; conditions: not given

**Q.** With COc1cc2ccc(=O)oc2cc1O[C@@H]1O[C@H](CO[C@@H]2OC[C@](O)(COC(=O)c3cc(OC)c(O)c(OC)c3)[C@H]2O)[C@@H](O)[C@H](O)[C@H]1O as the compound, how does the Activity read?
**A.** The Activity was “inactive”.

**Q.** With O=C(/C=C/c1ccc(O)c(O)c1)O[C@@H]1C[C@](O)(C(=O)O)C[C@@H](O)[C@H]1O as the compound, how does the Activity read?
**A.** The Activity was “inactive”.

**Q.** Which Activity does the source give for COc1cc(C(=O)OC[C@@]2(O)CO[C@@H](OC[C@H]3O[C@@H](OC(C)C)[C@H](O)[C@@H](O)[C@@H]3O)[C@@H]2O)cc(OC)c1O here?
**A.** The Activity was “inactive”.

**Q.** With O=C(/C=C/c1ccc(O)cc1)NCCc1ccc(O)cc1 as the compound, how does the Activity read?
**A.** Its Activity is “inactive”.

**Q.** For COc1cc(C(=O)O)ccc1O, which Activity is on record?
**A.** The Activity was “inactive”.

**Q.** Which Activity does the source give for COc1cc2cc(Oc3cc4oc(=O)ccc4cc3OC)c(=O)oc2cc1O here?
**A.** The Activity was “Active”.

**Q.** For COc1cc(C(=O)O[C@H]2C[C@](O)(C(=O)O)C[C@H](OC(=O)/C=C/c3ccc(O)c(O)c3)[C@H]2O)cc(OC)c1O, which Activity is on record?
**A.** The Activity was “inactive”.

**Q.** With CCOC(=O)[C@]1(O)C[C@@H](O)[C@@H](OC(=O)/C=C/c2ccc(O)c(O)c2)[C@H](OC(=O)/C=C/c2ccc(O)c(O)c2)C1 as the compound, how does the Activity read?
**A.** The Activity was “inactive”.

**Q.** With O=C(O)/C=C/c1ccc(O)c(O)c1 as the compound, how does the Activity read?
**A.** Its Activity is “inactive”.

**Q.** For COc1cc(C(=O)OC[C@@]2(O)CO[C@@H](OC[C@H]3O[C@@H](OCCc4ccc(O)cc4)[C@H](O)[C@@H](O)[C@@H]3O)[C@@H]2O)cc(OC)c1O, which Activity is on record?
**A.** The Activity was “inactive”.

**Q.** With COc1cc(C(=O)OC[C@@]2(O)CO[C@@H](OC[C@H]3O[C@@H](Oc4cc5oc(=O)ccc5cc4OC)[C@H](O)[C@@H](O)[C@@H]3O)[C@@H]2O)ccc1O as the compound, how does the Activity read?
**A.** The Activity was “inactive”.

**Q.** Which Activity does the source give for CCCCOC(=O)[C@]1(O)C[C@@H](O)[C@@H](O)[C@H](OC(=O)/C=C/c2ccc(O)c(O)c2)C1 here?
**A.** Its Activity is “inactive”.

**Q.** With O=C(O)c1ccc(O)c(O)c1 as the compound, how does the Activity read?
**A.** Its Activity is “inactive”.

**Q.** For COc1cc2ccc(=O)oc2cc1O[C@@H]1O[C@H](CO)[C@@H](O)[C@H](O)[C@H]1O[C@@H]1OC[C@](O)(COC(=O)c2cc(OC)c(O)c(OC)c2)[C@H]1O, which Activity is on record?
**A.** Its Activity is “inactive”.

**Q.** Which Activity does the source give for COc1cc(C(=O)O[C@@H]2[C@@H](OC(=O)/C=C/c3ccc(O)c(O)c3)C[C@@](O)(C(=O)O)C[C@@H]2O)cc(OC)c1O here?
**A.** The Activity was “inactive”.

**Q.** Which Activity does the source give for CCOC(=O)[C@]1(O)C[C@@H](O)[C@@H](O)[C@H](OC(=O)/C=C/c2ccc(O)c(O)c2)C1 here?
**A.** The Activity was “inactive”.

**Q.** Which Activity does the source give for COc1cc(/C=C/C(=O)NCCc2ccc(O)cc2)ccc1O here?
**A.** The Activity was “inactive”.

**Q.** Which Activity does the source give for COc1cc(C(=O)OC[C@@]2(O)CO[C@@H](OC[C@H]3O[C@@H](Oc4cc(OC)c(OC)c(OC)c4)[C@H](O)[C@@H](O)[C@@H]3O)[C@@H]2O)cc(OC)c1O here?
**A.** Its Activity is “inactive”.

**Q.** For COC(=O)[C@]1(O)C[C@@H](O)[C@@H](O)[C@H](OC(=O)/C=C/c2ccc(O)c(O)c2)C1, which Activity is on record?
**A.** The Activity was “inactive”.

tested on: not listed separately; experiment: Cytotoxicity against rat WB-F344 cells assessed as cell survival rate after 1 hr at 10 uM by MTT assay; assay type: cell-based; conditions: read-out: Survival
Summary of the method: (§1)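 WB-F344 rat hepatic epithelial stem-like cells were seeded at 1 × 10⁴ cells/well in DMEM with 3% FCS, penicillin and streptomycin, and precultured 24 h at 37 °C in 5% CO₂. Test sample was added in fresh medium for 1 h, then 40 mM D-galactosamine for 24 h; parallel wells without D-galactosamine gave cytotoxicity. MTT (0.5 mg/mL) was added for 3.5 h, formazan dissolved in DMSO and read at 492 nm. Survival is % of normal, mean ± SD, n = 3.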

**Q.** For COc1cc2ccc(=O)oc2cc1O[C@@H]1O[C@H](CO[C@@H]2OC[C@](O)(CO)[C@H]2OC(=O)c2cc(OC)c(O)c(OC)c2)[C@@H](O)[C@H](O)[C@H]1O [ERYCIBOSIDE B], which viability at 1 h, 10 µM is on record?
**A.** Its viability at 1 h, 10 µM is 47%.

tested on: not listed separately; experiment: Cytotoxicity against rat WB-F344 cells assessed as cell survival rate after 1 hr at 100 uM by MTT assay; assay type: cell-based; conditions: read-out: Survival
Summary of the method: as §1

**Q.** With COc1cc(C(=O)OC[C@@]2(O)CO[C@@H](OC[C@H]3O[C@@H](Oc4c(OC)cc5ccc(=O)oc5c4OC)[C@H](O)[C@@H](O)[C@@H]3O)[C@@H]2O)cc(OC)c1O [ERYCIBOSIDE F] as the compound, how does the viability at 1 h, 100 µM read?
**A.** Its viability at 1 h, 100 µM is 44%.

**Q.** With COc1cc(C(=O)O[C@H]2C[C@](O)(C(=O)O)C[C@H](O)[C@H]2OC(=O)/C=C/c2ccc(O)c(O)c2)cc(OC)c1O as the compound, how does the viability at 1 h, 100 µM read?
**A.** Its viability at 1 h, 100 µM is 61%.

**Q.** Which viability at 1 h, 100 µM does the source give for COC(=O)c1cc(OC)c2c(c1-c1c(CO)cc(OC)c3c1OCO3)OCO2 [BICYCLOL] here?
**A.** Its viability at 1 h, 100 µM is 38%.

tested on: not listed separately; experiment: (§2) Hepatoprotective activity in rat WB-F344 cells assessed as inhibition of D-galactosamine-induced cytotoxicity at 10 uM after 1 hrs by MTT assay relative to control treated before D-galactosamine challenge; assay type: functional; conditions: WB-F344, 1 h
Summary of the method: (§3)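 WB-F344 rat hepatic epithelial stem-like cells, 1 × 10⁴ per well in DMEM with 3% fetal calf serum and penicillin/streptomycin, precultured 24 h at 37 °C in 5% CO₂. Test samples were added in fresh medium for 1 h, then cells were exposed to 40 mM D-galactosamine for 24 h. Readout was MTT 0.5 mg/mL for 3.5 h, formazan dissolved in DMSO, OD at 492 nm. Inhibition (%) = (OD sample − OD control)/(OD normal − OD control) × 100. Values are mean ± SD, n = 3.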

**Q.** Which inhibition at 10 µM does the source give for COc1cc(C(=O)OC[C@@]2(O)CO[C@@H](OC[C@H]3O[C@@H](Oc4c(OC)cc5ccc(=O)oc5c4OC)[C@H](O)[C@@H](O)[C@@H]3O)[C@@H]2O)cc(OC)c1O [ERYCIBOSIDE F] here?
**A.** The inhibition at 10 µM was 15.5%.

**Q.** Which inhibition at 10 µM does the source give for COc1cc(C(=O)O[C@H]2C[C@](O)(C(=O)O)C[C@H](O)[C@H]2OC(=O)/C=C/c2ccc(O)c(O)c2)cc(OC)c1O here?
**A.** Its inhibition at 10 µM is 42.2%.

**Q.** With COC(=O)c1cc(OC)c2c(c1-c1c(CO)cc(OC)c3c1OCO3)OCO2 [BICYCLOL] as the compound, how does the inhibition at 10 µM read?
**A.** The inhibition at 10 µM was 11.2%.

tested on: WB-F344; experiment: as §2; assay type: functional; conditions: not given
Summary of the method: as §3

**Q.** For COc1cc(C(=O)OC[C@@]2(O)CO[C@@H](O[C@H]3[C@H](Oc4cc5oc(=O)ccc5cc4OC)O[C@H](CO)[C@@H](O)[C@@H]3O)[C@@H]2O)ccc1O, which Activity is on record?
**A.** The Activity was “inactive”.

**Q.** With COc1cc2cc(-c3cc4cc(OC)c(O)cc4oc3=O)c(=O)oc2cc1O as the compound, how does the Activity read?
**A.** The Activity was “inactive”.

**Q.** For COC(=O)[C@@]1(O)C[C@@H](OC(=O)/C=C/c2ccc(O)c(O)c2)[C@H](O)[C@H](OC(=O)c2cc(OC)c(O)c(OC)c2)C1, which Activity is on record?
**A.** Its Activity is “inactive”.

Reference: ChEMBL document CHEMBL1154898, “Hepatoprotective constituents from the roots and stems of Erycibe hainanesis” (J Nat Prod, 2010)
